Data on eight molecules can be found in paper PMC6805150 (Bioorganic & medicinal chemistry, 2014).

Data set [1] has as its target T1, GST-RXRα LBD with D22 coactivator peptide (Homo sapiens, UniProt P19793).
T1 sequence (P19793 227-458 limits assumed): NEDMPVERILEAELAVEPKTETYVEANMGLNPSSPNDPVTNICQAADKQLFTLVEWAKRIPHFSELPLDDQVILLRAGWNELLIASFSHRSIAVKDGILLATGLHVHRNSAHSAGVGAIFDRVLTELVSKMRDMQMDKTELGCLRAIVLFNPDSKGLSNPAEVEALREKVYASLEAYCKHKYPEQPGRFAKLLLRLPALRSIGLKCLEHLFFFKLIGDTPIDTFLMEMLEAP
Briefly: TR-FRET RXR LBD-coactivator peptide recruitment assay, D22 peptide. Format: biochemical. Conditions: in combination with a low concentration of CD3254 agonist (Figure S2). The essentials:
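5 nM GST-RXRα LBD incubated at room temperature with 150 nM fluorescein-D22 peptide in 25 mM Hepes pH 7.4, 100 mM NaCl, 0.025% BSA, 5% glycerol, 0.005% Tween-20, 2.5 mM DTT. Ligand or DMSO (≤1%) added; 2 nM Tb-anti-GST antibody for detection. After 4 h, TR-FRET read at 495 and 520 nm. The 520/495 ratio was expressed as Delta F% against controls lacking GST-RXRα.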

Data set [2] relates to Jurkat T cells. Put plainly: CellTiter-GLO cell viability/proliferation assay. The following applies: 4 μM, 24 h (Table 1).
The target in data set [3] is T2, recombinant IKKβ (Homo sapiens, UniProt O14920).
T2 sequence (O14920 1-756): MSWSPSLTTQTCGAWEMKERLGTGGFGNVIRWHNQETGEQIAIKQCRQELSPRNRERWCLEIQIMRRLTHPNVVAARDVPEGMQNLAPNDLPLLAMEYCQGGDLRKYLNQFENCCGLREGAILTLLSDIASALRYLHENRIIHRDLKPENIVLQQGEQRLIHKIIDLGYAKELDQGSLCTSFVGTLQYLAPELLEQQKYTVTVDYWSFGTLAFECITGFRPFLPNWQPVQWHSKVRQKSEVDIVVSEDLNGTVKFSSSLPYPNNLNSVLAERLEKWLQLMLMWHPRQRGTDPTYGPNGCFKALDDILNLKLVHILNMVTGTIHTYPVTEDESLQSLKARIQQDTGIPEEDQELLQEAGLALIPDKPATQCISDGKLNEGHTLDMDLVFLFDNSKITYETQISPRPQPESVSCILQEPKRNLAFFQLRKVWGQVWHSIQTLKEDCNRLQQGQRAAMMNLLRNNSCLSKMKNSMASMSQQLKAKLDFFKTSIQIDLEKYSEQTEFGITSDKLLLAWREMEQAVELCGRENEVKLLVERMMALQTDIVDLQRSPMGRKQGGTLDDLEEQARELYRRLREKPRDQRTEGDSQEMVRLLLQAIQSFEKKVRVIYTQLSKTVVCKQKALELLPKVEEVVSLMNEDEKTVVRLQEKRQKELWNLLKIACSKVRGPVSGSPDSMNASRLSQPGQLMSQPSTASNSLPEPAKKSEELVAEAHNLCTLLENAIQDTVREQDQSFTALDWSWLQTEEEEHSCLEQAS
Briefly: LANCE Ultra TR-FRET kinase assay, recombinant IKKβ. Format: biochemical. The essentials:
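Purified recombinant IKKβ (1 nM) in Hepes pH 7.4 buffer with MgCl₂, EGTA, DTT and Tween-20; 50 nM ULight-IκBα peptide substrate; 1.25 μM ATP. Runs 1 h at room temperature, then stopped with 20 mM EDTA plus 2 nM Eu-labelled phospho-specific antibody for TR-FRET. Activity is % of solvent control, 3–4 experiments in triplicate.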

Data set [4] deals with T3, RXRα (Homo sapiens, UniProt P19793).
T3 sequence (P19793 1-462): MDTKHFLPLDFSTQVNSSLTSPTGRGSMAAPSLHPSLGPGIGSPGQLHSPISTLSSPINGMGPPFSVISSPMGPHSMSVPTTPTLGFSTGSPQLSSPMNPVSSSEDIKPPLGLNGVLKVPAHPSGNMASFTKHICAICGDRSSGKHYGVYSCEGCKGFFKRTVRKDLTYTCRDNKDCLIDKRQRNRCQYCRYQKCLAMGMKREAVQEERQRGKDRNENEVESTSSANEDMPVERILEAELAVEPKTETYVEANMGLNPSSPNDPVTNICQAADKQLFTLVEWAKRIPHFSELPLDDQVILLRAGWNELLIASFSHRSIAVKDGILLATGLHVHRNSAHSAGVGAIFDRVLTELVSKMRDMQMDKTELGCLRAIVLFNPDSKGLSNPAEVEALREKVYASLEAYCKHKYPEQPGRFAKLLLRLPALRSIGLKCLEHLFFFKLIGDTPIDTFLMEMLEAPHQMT
Briefly: Gal4-RXRα transactivation assay in HEK-293-luciferase reporter cells. Format: cell-based.

For data set [5], the target named is T4, recombinant IKKε (Homo sapiens, UniProt Q14164).
T4 sequence (Q14164 1-716): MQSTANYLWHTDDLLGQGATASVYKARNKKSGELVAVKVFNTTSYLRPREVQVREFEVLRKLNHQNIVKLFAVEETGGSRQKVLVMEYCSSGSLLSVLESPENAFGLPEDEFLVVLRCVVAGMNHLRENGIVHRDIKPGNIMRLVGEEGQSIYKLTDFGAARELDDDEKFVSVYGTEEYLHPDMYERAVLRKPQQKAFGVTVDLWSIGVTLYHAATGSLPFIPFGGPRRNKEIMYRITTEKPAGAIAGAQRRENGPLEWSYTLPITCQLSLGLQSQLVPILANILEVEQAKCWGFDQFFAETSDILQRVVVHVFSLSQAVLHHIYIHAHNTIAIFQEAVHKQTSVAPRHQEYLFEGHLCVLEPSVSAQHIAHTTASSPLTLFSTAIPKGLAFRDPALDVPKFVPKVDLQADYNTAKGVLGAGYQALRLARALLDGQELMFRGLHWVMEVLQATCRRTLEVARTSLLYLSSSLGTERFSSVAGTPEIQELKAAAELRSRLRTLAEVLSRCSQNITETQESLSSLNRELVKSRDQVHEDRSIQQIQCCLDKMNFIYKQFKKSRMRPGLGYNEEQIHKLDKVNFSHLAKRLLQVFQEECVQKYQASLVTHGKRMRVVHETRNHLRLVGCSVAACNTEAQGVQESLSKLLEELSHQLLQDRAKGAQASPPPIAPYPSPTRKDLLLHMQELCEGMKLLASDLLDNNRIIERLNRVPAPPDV
Briefly: LANCE Ultra TR-FRET kinase assay, recombinant IKKε. Format: biochemical. Conditions: 20 μM AdAr; ATP near apparent Km; vs solvent control; ± SD, 3–4 experiments. The essentials:
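Recombinant IKKε enzyme, 2 nM final, in Hepes pH 7.4 kinase buffer (10 mM MgCl₂, 1 mM EGTA, 2 mM DTT, 0.01% Tween-20). Substrate was 50 nM ULight-rpS6, with 5 μM ATP, run 2 h at room temperature. The reaction was quenched with 20 mM EDTA containing 2 nM Eu-anti-phospho antibody. After 2 h, TR-FRET was read at 615 and 665 nm (340 nm excitation). Percent inhibition was taken versus solvent control; triplicate points.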

Data set [6] deals with T5, recombinant IKKα (Homo sapiens, UniProt O15111).
T5 sequence (O15111 1-745): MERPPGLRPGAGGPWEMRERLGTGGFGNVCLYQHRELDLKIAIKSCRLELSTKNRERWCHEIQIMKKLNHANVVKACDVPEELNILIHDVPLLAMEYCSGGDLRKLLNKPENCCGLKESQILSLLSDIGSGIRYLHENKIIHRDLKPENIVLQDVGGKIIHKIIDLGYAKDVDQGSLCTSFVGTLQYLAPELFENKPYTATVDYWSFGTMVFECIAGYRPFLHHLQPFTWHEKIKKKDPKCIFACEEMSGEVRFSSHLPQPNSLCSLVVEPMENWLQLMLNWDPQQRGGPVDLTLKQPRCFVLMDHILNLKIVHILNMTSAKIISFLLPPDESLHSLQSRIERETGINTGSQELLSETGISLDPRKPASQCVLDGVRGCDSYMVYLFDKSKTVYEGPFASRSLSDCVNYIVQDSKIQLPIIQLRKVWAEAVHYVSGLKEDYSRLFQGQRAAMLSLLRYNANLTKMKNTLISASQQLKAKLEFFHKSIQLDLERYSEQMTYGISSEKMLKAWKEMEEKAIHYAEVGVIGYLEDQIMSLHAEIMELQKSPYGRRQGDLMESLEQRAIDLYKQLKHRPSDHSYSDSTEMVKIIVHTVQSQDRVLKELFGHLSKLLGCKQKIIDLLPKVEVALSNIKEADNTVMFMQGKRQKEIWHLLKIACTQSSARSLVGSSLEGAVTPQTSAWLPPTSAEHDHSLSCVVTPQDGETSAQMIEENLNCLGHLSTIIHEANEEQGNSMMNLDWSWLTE
Briefly: LANCE Ultra TR-FRET kinase assay, recombinant IKKα. Format: biochemical. Conditions: 20 μM AdAr; ATP near apparent Km; vs solvent control; ± SD, 3–4 experiments. The essentials:
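Reaction stopped with 20 mM EDTA plus 2 nM Eu-labelled phospho-specific antibody. TR-FRET (ex 340 nm; 615/665 nm) read 2 h later. Counts normalized; inhibition relative to solvent control; triplicates.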

Data set [7] deals with GST-RXRα LBD. Briefly: AlphaScreen or HTRF.

No end group written: not given here.

Turning to `Cc1cc(O)c(C23CC4CC(CC(C4)C2)C3)cc1-c1ccc(CC(=O)O)cc1Cl` [6a], the “inhibition of RXRα LBD/D22 binding stimulated by CD3254” value (“inhibition … by CD3254” below) in data set [1] is listed as 25%.

Regarding `O=C(O)c1ccc(-c2cnc(-c3ccc(O)c(C45CC6CC(CC(C6)C4)C5)c3)s2)cc1` [8a, 4-[2-(3-Adamantan-1-yl-4-hydroxyphenyl)thiazol-5-yl]benzoic Acid], in data set [2], the “inhibition of Jurkat cell viability” value is listed as greater than 85%.

With `Cc1cc(O)c(C23CC4CC(CC(C4)C2)C3)cc1-c1ccc2cc(C(=O)O)ccc2c1Cl` [4a], the “potency against IKKβ relative to MX781 3 (times more potent)” value in data set [3] (ratio of IC50 values) is “about 2.5 times”. Also, the “inhibition of Jurkat cell viability” value in data set [2] is greater than 85%. In addition, the “inhibition in Gal4-RXRα transactivation assay, antagonist mode” value in data set [4] (100 nM CD3254 plus 4 μM AdAr) is listed as 30%. The “inhibition … by CD3254” value in data set [1] worked out at 25%.

Turning to `COCCOCOc1ccc(-c2ncc(-c3ccc(C(=O)O)cc3)s2)cc1C12CC3CC(CC(C3)C1)C2` [8c, 4-[2-(3-Adamantan-1-yl-4-[(2-methoxyethoxy)methoxy]phenyl)thiazol-5-yl]benzoic Acid], the “Gal4-RXRα transactivation, % of the maximum activity observed with control rexinoid CD3254” value in data set [4] (4 μM AdAr, CD3254 1 μM) is ~ 20%. Further, the “RXR Profile Agonist (fold induction of RXRα activity)” value in data set [4] (AdArs 4 μM, positive control CD3254 1 μM, vs solvent control cells) is 3 fold induction.

For “(E)-3-[2-(3-Acetamidopropoxy)-3-(adamant-1-yl)-4-hydroxybiphenyl-4-yl]acrylic Acid [2c]”, the “% Inhibition of IKK activity IKKε” value in data set [5] is 14.4 ± 4.1%. In addition, the “% Inhibition of IKK activity IKKα” value in data set [6] was 5.0 ± 4.9%. For the same molecule, the “% Inhibition of IKK activity IKKβ” value in data set [3] (20 μM AdAr, ATP near apparent Km, vs solvent control, ± SD, 3–4 experiments) is given as 0%.

Consider `CCCCCOc1cc2c(cc1-c1cc(/C=C/C(=O)O)ccc1O)C(C)(C)CCC2(C)C` [34, UVI3003, reference compound], for which the “inhibition … by CD3254” value in data set [1] is reported as “complete inhibition”.

In data set [7], CPSSHSSLTERHKILHRLLQEGSPSK (biotin on the added C-terminal lysine (-K-biotin)) [biotinylated SRC-1-676-700 peptide] returned a Delta F% (ligand: 4a) of 53%, a Delta F% (ligand: 4b) of 187%, a Delta F% (ligand: 5a) of 373% and a Delta F% (ligand: 5b) of 437%. Besides, in data set [7], the Delta F% (ligand: 5c) is 152%, the Delta F% (ligand: 6a) was 81%, the Delta F% (ligand: 6b) amounted to 422% and the Delta F% (ligand: 7a) was 162%. In data set [7], this molecule had a Delta F% (ligand: 8a) of 183%, a Delta F% (ligand: 8b) of 117%, a Delta F% (ligand: 8c) of 159% and a Delta F% (ligand: 9a) of 116%. In data set [7], the Delta F% (ligand: 9b) was 106%, the Delta F% (ligand: 9c) turned out to be 122%, the Delta F% (ligand: 10a) was 111% and the Delta F% (ligand: 10c) is 172%. For the same molecule, in data set [7], the Delta F% (ligand: 7d) came to 133%, the Delta F% (ligand: 8d) came out at 115%, the Delta F% (ligand: 9d) came to 106% and the Delta F% (ligand: CD3254 33) was determined as 561%. Moreover, the Delta F% (no ligand) in data set [7] was found to be 148%.

As for fluorescein-LPYEGSLLLKLLRAPVEEV [fluorescein labeled D22 coactivator peptide], in data set [7], the % inhibition of the CD3254-stimulated interaction (by 4a) was 25%, the % inhibition of the CD3254-stimulated interaction (by 6a) is 25%, the Delta F% (ligand: 4a) came to 29% and the Delta F% (ligand: 4b) was determined as 159%. Besides, in data set [7], the Delta F% (ligand: 5a) was found to be 487%, the Delta F% (ligand: 5b) stood at 654%, the Delta F% (ligand: 5c) amounted to 113% and the Delta F% (ligand: 6b) came to 214%. In data set [7], this molecule registered a Delta F% (ligand: 7a) of 156%, a Delta F% (ligand: 7c) of 127%, a Delta F% (ligand: 8a) of 94% and a Delta F% (ligand: 8b) of 113%. In data set [7], this molecule registered a Delta F% (ligand: 8c) of 133%, a Delta F% (ligand: 9c) of 119%, a Delta F% (ligand: 10a) of 102% and a Delta F% (ligand: 10c) of 170%. For the same molecule, in data set [7], the Delta F% (ligand: 9d) was 87%, the Delta F% (ligand: CD3254 33) was 416% and the Delta F% (no ligand) is 100%.
